Published values of several laboratories.
Protocols differ between the studies behind these lines.
Target: Serine/threonine-protein kinase SBK1 (SBK1, Homo sapiens, UniProt Q52WX2)

SMILES	observed	technique	concentration	remaining binding
CN(C)CC#Cc1ccc(OCCCc2sc(N3CCc4cccc(C(=O)Nc5nc6ccccc6s5)c4C3)nc2C(=O)O)c(F)c1	cell-free assay	competition with immobilised ligand	1 µM	100%
O=C(NCCCN1CCOCC1)c1ccc(Nc2ncc(Cl)c(-c3ccc(Cl)s3)n2)cc1	binding	competition with immobilised ligand	1 µM	52%
CC1CCCN1c1nccc(-c2cnn3ncccc23)n1 (stereo not shown)	binding		1 µM	100%
O=C(NCC1CCOCC1)c1n[nH]cc1NC(=O)c1c(F)cccc1F	binding	competition with immobilised ligand	1 µM	70%
COc1cnc(Nc2cccc(S(N)(=O)=O)c2)nc1N1CCN(c2ccccc2)CC1	binding	competition with immobilised ligand	1 µM	96%
CCOC(=O)c1cc2cc(-c3cc(C(=O)NCc4ccc(C(=O)O)cc4)nn3C)ccc2[nH]1	cell-free assay	competition with immobilised ligand	0.1 µM	90%
N[C@H]1CCN(c2nccc(-c3cnn4ncccc34)n2)C1	binding		1 µM	83%
CCN1CCN(Cc2ccc(C(=O)Nc3ccc(C)c(Oc4ccc5c(c4)CC(=O)N5)c3)cc2C(F)(F)F)CC1	binding	competition with immobilised ligand	1 µM	76%
c1cncc(-c2cccc(Nc3nccc(NC4CCCCC4)n3)c2)c1	binding	competition with immobilised ligand	10 µM	66%
Cc1cnc(Nc2ccc(C(=O)N3CCC(N4CCCC4)CC3)cc2)nc1-c1cc2ccccc2s1	binding	competition with immobilised ligand	1 µM	51%
C[C@H](c1cccc(C#N)c1)n1cc(Cl)cc(C(N)=O)c1=N	cell-free assay	competition with immobilised ligand	1 µM	83%
c1cnn2ncc(-c3ccnc(N4CCC45COC5)n3)c2c1	binding		1 µM	65%
COc1cnc(Nc2cccc(S(N)(=O)=O)c2)nc1N1CCN(c2ccccc2)C(=O)C1	binding	competition with immobilised ligand	1 µM	61%
C[C@H]1CCN(c2nccc(-c3cnn4ncccc34)n2)C1	binding		1 µM	78%
CC(=O)c1c(NS(C)(=O)=O)c2cc(-c3ccc(Cl)cc3)c(-c3ccc(Cl)cc3Cl)nc2n(C)c1=O	cell-free assay	competition with immobilised ligand	1 µM	77%
Nc1ncc2c(n1)-c1c([nH]c3ccc(C#CC4CC4)cc13)CCCC2	binding	competition with immobilised ligand	1 µM	100%
Cc1cc(NC(=O)c2cccc(S(F)(F)(F)(F)F)c2)cc(-n2ccn3nc(-c4cccnc4)cc23)c1	cell-free assay	competition with immobilised ligand	1 µM	100%
CN(C)c1nccc(-c2cnn3ncccc23)n1	binding		1 µM	100%
CCCCN(CCCC)C(=O)CN1C[C@H](c2cc(OC)c3c(c2)OCO3)[C@@H](C(=O)O)[C@@H]1CC(C)(C)CCC	cell-free assay	competition with immobilised ligand	1 µM	76.5%
F[C@@H]1CCN(c2nccc(-c3cnn4ncccc34)n2)C1	binding		1 µM	100%
O=C(NCc1ncc(C(F)(F)F)cc1Cl)c1ccc2c(c1)C1(CCS(=O)(=O)CC1)[C@H](C1CC1)N2S(=O)(=O)c1ccc(F)cc1	cell-free assay	competition with immobilised ligand	1 µM	97%
O=C(c1ccc(Nc2ncc(Cl)c(-c3ccc(Cl)s3)n2)cc1)N1CCC(N2CCCC2)CC1	binding	competition with immobilised ligand	1 µM	48%
